High-throughput results: PubChem, several laboratories
Only some compounds are listed: those with a hit (about 1.9% of all), similar ones and a draw of the others.
Runt-CBFb FRET: inhibitors of human RUNX1 Runt domain binding to CBFb | Q01196+Q13951 | Cerulean-Runt/Venus-CBFb FRET ratio 530/480, 1 h | inhibition, % at 20 µM | 0.46% of 220,000 active | AID 1496;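 active means inhibition over about 50% at 20 µM in the single-dose screen, limit read from the data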;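 further: 0% = DMSO wells and 100% = excess unlabeled CBFb competitor control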
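Measured by: fluorescence energy transfer, 422 nm excitation, 530/480 nm emission; test system: Cerulean-tagged RUNX1 Runt domain (FRET donor) fusion protein; buffer or medium: Tris pH 7.5 buffer with BSA; compound: one dose, 20 µM compound, 1% DMSO; times: two 1 h room-temperature incubations shielded from light; benchmarks: unlabeled CBFb 5 µM, positive control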
Runt-SMMHC FRET: blocks binding of human RUNX1 Runt domain to CBFb-SMMHC. Q01196+Q13951. Cerulean-Runt/Venus-CBFb-SMMHC FRET ratio 530/480, 1 h. inhibition, % at 20 µM. 0.74% of 220,000 active. AID 1434;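 active means mean inhibition across duplicate retests at 20 µM reaching about 50%, limit read from the data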;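 further: 0% = DMSO wells and 100% = wells with excess untagged CBFb-SMMHC; inhibitors lower the FRET ratio by blocking Runt binding to CBFb-SMMHC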
Hck Nef HTS: human Hck-Nef kinase inhibition; P08631; Recombinant Hck-YEEI plus Nef, Z-Lyte FRET kinase assay; inhibition, % at 20 µM; 0.68% of 220,000 active;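 active means Hck-Nef kinase inhibition above about 50%, limit read from the data; inactive means inhibition below that limit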;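 further: 0% = DMSO with Hck plus Nef and 100% = Hck alone without Nef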
Target sequence (P08631 whole entry, looked up): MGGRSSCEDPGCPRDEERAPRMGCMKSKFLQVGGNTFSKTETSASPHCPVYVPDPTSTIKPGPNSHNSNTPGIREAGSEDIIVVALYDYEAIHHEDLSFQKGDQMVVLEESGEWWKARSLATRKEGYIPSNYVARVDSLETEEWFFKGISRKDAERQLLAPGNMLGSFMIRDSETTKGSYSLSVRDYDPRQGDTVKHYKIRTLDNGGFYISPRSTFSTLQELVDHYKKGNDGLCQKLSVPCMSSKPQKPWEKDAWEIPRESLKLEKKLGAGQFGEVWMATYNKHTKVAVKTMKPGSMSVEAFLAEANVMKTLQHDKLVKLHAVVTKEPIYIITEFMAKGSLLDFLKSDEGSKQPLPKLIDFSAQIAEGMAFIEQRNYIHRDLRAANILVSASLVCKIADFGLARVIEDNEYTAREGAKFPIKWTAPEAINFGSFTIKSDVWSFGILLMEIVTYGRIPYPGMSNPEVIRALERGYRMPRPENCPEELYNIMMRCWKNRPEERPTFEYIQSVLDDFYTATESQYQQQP
RanGTP-Impb inh: disruptors of Ran-importin-beta complex formation – biochemical, FRET, CFP-Ran, YFP-importin-beta, homogeneous, primary screen. cell-free CFP-Ran/YFP-importin-beta FRET ratio. inhibition, % (test concentration not listed). 1.1% of 300,000 active;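 active means more than half of the replicate wells show a fall in the fluorescence ratio signal beyond about 16%, limit read from the data, passing the limit was not always enough; inconclusive means exactly half of the replicate wells pass the set limit; inactive means fewer than half of replicates pass the limit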;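 further: 0% = DMSO wells and 100% = Ran loaded with GDP instead of GTP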
The depositor's hits bear a star; ? = inconclusive; nt = no result given.

SMILES | Runt-CBFb FRET | Runt-SMMHC FRET | Hck Nef HTS | RanGTP-Impb inh
Cc1cccn2c(=O)c3cc(S(=O)(=O)c4ccccc4)c(=N)n(Cc4cccnc4)c3nc12 | nt | nt | nt | 139.2*
CC(C)(C)c1csc(NC(=O)c2cccnc2)n1 | nt | nt | nt | 35.7*
Cc1ccccc1C(=O)NNC(=O)CSc1nc(-c2ccccc2)cc(=O)[nH]1 | -1.6 | -2.0 | -13.6 | ?
CCCc1cc(C(=O)NC2CCCN(Cc3ccccc3F)C2)no1 (stereo unspecified) | nt | nt | nt | 7.8
Cc1ccc2nc(/C(C#N)=C/c3ccc(O)c(O)c3)[nH]c2c1 | nt | nt | nt | 28.4*
Cc1ccc(S(=O)(=O)N2CCN(c3nccnc3C#N)CC2)cc1 | 1.6 | 1.5 | 8.5 | 7.9
COC(=O)c1ccc2nc(NC(=O)C3CC3)sc2c1 | nt | nt | nt | -0.3
COc1ccc(/C=C2/C(=O)ON=C2c2ccccc2)cc1OC | 33.3 | 53.7 | -0.8 | ?
CCN(CC)CCCN1C(=O)C(O)=C(C(=O)c2ccc(C)o2)C1c1ccc(C)o1 (stereo unspecified) | 1.7 | 3.8 | 0.7 | -1.2
O=C(COc1ccccc1Cl)Nc1ccc(CN2CCCCC2)cc1 | -1.2 | -1.5 | -1.4 | 30.9*
Cc1cc(C)nc(N(C#N)Cc2ccc(Cl)cc2)n1 | 1.4 | 1.0 | 16.6 | -1.5
COC(=O)C1CN(C(=O)COc2ccc(Cl)cc2C)c2ccccc2O1 (stereo unspecified) | nt | nt | nt | -0.2
CC(=O)Oc1ccc2c(c1)O/C(=C\c1ccncc1)C2=O | -338.0 | -133.5 | -34.2 | -203.3
CCCCCCc1cc2cc(C(=O)Nc3cccc(OC)c3)c(=O)oc2cc1O | 143.1* | 63.1* | 52.6* | 156.2*
COc1ccc(OC)c(NC(=O)CSc2nc(=O)n(Cc3ccccn3)c3c2CCC3)c1 | nt | nt | nt | -3.9
CCOCCCn1c(=NC(=O)c2cccs2)c(C#N)cc2c(=O)n3ccccc3nc21 | 85.6* | 81.2* | 22.3 | 105.0*
COc1ccc(C2OC34CCCCC3C(C#N)(C#N)C2(C#N)C(=N)O4)cc1 (stereo unspecified) | 32.3 | 76.8* | 0.8 | 43.3*
CCOc1cc(C2C3=C(CCCC3=O)N(CCC(=O)O)C3=C2C(=O)CCC3)ccc1OS(=O)(=O)c1ccc(C)cc1 | 25.5 | nt | 32.7 | 104.0*
CCCCC(=O)Nc1nn(CC)c2nc3c(C)cccc3cc12 | nt | nt | nt | 36.8*
Cc1ccc([N+](=O)[O-])cc1N=Nc1c(C)[nH]n(C(N)=S)c1=O | nt | nt | nt | 1.5
CCN(CC)CCN1C(=O)C(O)=C(C(=O)c2ccc(C)o2)C1c1ccccn1 (stereo unspecified) | nt | nt | 5.7 | 29.0*
Cc1ccc2nc3c(cc2c1)c(NC(=O)c1ccco1)nn3CC(C)C | 49.8 | 81.2* | 17.1 | 78.4*
COc1ccc(C(=O)NCc2nnc(SCC(=O)NCCc3ccccc3)o2)cc1 | nt | nt | nt | 3.7
Cc1cc(-c2nc3cccnc3s2)ccc1NS(=O)(=O)c1ccc2c(c1)OCCO2 | 102.0* | 119.0* | 70.5* | 70.5*
O=C(CN1CCCCCC1)Nc1cccc([N+](=O)[O-])c1 | -1.0 | -1.7 | 14.0 | -1.0
SMILES | Runt-CBFb FRET | Runt-SMMHC FRET | Hck Nef HTS | RanGTP-Impb inh
CCNc1nc(NCC)nc(N/N=C(\C)c2ccc(OC)cc2)n1 | -0.1 | 2.1 | -6.5 | 0.7
O=C(O)CCC(=O)N1CCN(c2nc(-c3ccccc3Cl)c3cc(Br)ccc3n2)CC1 | 35.7 | 85.1* | 6.2 | 30.9*
COc1ccc(/C=C2\Oc3cc(OC(=O)N4CCOCC4)ccc3C2=O)cc1 | -17.6 | -0.8 | -3.9 | 22.1*
COc1ccc(-n2c(C)cc(/C=C3\SC(=S)NC3=O)c2C)cc1 | 1.3 | -32.7 | 21.1 | 9.8
Cc1cc2sc3nc(=O)n(-c4ccccc4)c(=O)n3c2cc1C | 1.6 | 1.9 | 20.2 | 4.2
Cc1cc(=O)oc2cc(OC(C)C(=O)O)c(Cl)cc12 (stereo unspecified) | 0.3 | 46.9 | 1.3 | -2.0
CCOCCCn1c(=NC(C)=O)c(C(=O)OCC)cc2c(=O)n3ccccc3nc21 | 51.7* | 63.3* | 118.7* | 77.4*
Cc1ccc(NC(=O)CN2C(=O)S/C(=C\c3cc(C)n(-c4ccc(C(=O)O)cc4)c3C)C2=O)cc1 | 6.0 | 5.4 | 6.7 | 4.9
O=c1oc2ccc3ccccc3c2c2c1SC(C(F)(F)F)C2 (stereo unspecified) | 22.0 | 53.5* | 3.3 | 9.9
Cn1c(SCC(=O)N2CCCC2=O)nc2ccccc21 | 0.6 | -1.0 | 19.2 | 4.1
Cc1ccc(C(C(=O)Nc2ccc3c(c2)OCO3)N(C)C(=O)/C=C\c2ccc3c(c2)OCO3)cc1 (stereo unspecified) | 1.1 | 1.8 | 1.6 | 0.2
CC(C)[C@H](NC(=O)OCc1ccccc1)C(=O)OCC(=O)Nc1ccc(N2CCOCC2)cc1 | nt | nt | nt | -5.0
CCCCOC(=S)NC(=O)c1sc2ccccc2c1Cl | 3.1 | 2.9 | 3.1 | 29.4*
COC(=O)c1c(N)n(-c2ccc(N3CCOCC3)cc2)c2nc3ccccc3nc12 | -0.8 | -1.1 | nt | nt
COc1cc(OC)c(C2CC(=O)N3CN(c4ccccc4C)CSC3=C2C#N)cc1OC (stereo unspecified) | 40.7 | 66.8* | 13.0 | -64.3
COc1ccc2cc(S(=O)(=O)c3ccccc3)c(=O)oc2c1 | 2.1 | 1.5 | 20.4 | 0.9
Cc1ccc(S(=O)(=O)C(C#N)c2nc3ccccc3nc2N2CCCCC2)cc1 (stereo unspecified) | -39.4 | -111.2 | nt | nt
O=C(c1ccc2c(=O)n3c(nc2c1)CCC3)N1CCN(S(=O)(=O)c2cccc(F)c2)CC1 | nt | nt | nt | 0.0
CC1=Nc2ccccc2/C1=C\c1nc(-c2ccccc2)oc1O | -18.0 | -25.9 | 3.3 | -0.9
CNC(=O)c1c(NC(=O)c2ccc(S(=O)(=O)N3CC(C)OC(C)C3)cc2)sc2c1CCN(C(C)C)C2 (stereo unspecified) | nt | nt | nt | 62.3*
N=c1c(C(=O)NC2CCCC2)cc2c(=O)n3ccccc3nc2n1CCN1CCOCC1 | 99.2* | 76.9* | 34.5 | 99.1*
Cc1ccc(C2=CC(c3ccccc3)n3ncnc3N2)cc1 (stereo unspecified) | nt | nt | nt | -5.4
Cc1nc(NCCCn2ccnc2)c2ccccc2n1 | -0.8 | -3.9 | -6.7 | -0.9
COc1ccc(C(=O)N/C(=C\c2cn(S(=O)(=O)N(C)C)c3ccccc23)C(=O)N2CCOCC2)cc1 | nt | nt | nt | -0.7
Cc1cc(C(=O)O)ccc1-n1c(C)cc(/C=C2\SC(=O)NC2=O)c1C | nt | nt | nt | 2.9
SMILES | Runt-CBFb FRET | Runt-SMMHC FRET | Hck Nef HTS | RanGTP-Impb inh
O=C(NCCc1ccccc1)C(=O)c1c[nH]c2ccccc12 | nt | nt | nt | -0.6
Cc1ccc(N2C3=C(C(=O)CC(C)(C)C3)C(c3cn(C)nc3C)C3=C2CC(C)(C)CC3=O)cc1 | nt | nt | nt | 25.6*
Nc1c(S(=O)(=O)c2cccs2)c2nc3ccccc3nc2n1CCc1ccccc1 | 9.8 | 24.0 | 2.0 | ?
CCOC(=O)CC(=O)CSc1nc2c(c(C)c1C#N)CCC2 | 11.1 | 12.8 | 1.3 | 24.3*
Cn1c(=O)c(/C=C/c2ccc(F)cc2)nc2ccccc21 | -8.3 | 38.4 | 10.9 | 52.9*
Cc1ccc2nc3c(cc(C#N)c(=O)n3-c3nccs3)c(=O)n2c1 | 12.5 | 65.3* | 184.9* | 191.4*
c1cc2c3c(cccc3c1)C(N1CCCCCC1)=N2 | -17.2 | 60.5 | 2.4 | 23.4*
COCCNC(=O)/C(C#N)=C/c1c(N2CC(C)OC(C)C2)nc2ccccn2c1=O (stereo unspecified) | 47.8 | 82.3* | 5.6 | 4.5
Cc1cc(/C=C2\SC(=S)NC2=O)c(C)n1-c1ccc(O)cc1 | -10.5 | -38.5 | 30.3 | 23.5*
